Measured values reported in ChEMBL document CHEMBL3286392, “Iron chelators in photodynamic therapy revisited: synergistic effect by novel highly active thiosemicarbazones” (ACS Med Chem Lett, 2014).
Active and inactive are the calls of the source. No cut-off for these calls is given here.

Experiments:
HeLa = assay: Dark cytotoxicity against human HeLa cells after 72 hrs by MTT assay; assay type: cell-based
HCT-116 [1] = assay: Photocytotoxicity against human HCT116 cells expressing wild type p53 incubated for 24 hrs followed by light irradiation measured after 24 hrs by MTS assay in presence of ALA and FeCl3; assay type: functional, cell-based
HCT-116 [2] = assay: Photocytotoxicity against human HCT116 cells expressing wild type p53 assessed as combination index incubated for 24 hrs followed by light irradiation measured after 24 hrs by MTS assay in presence of ALA; assay type: functional
Procedure, shortened: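 HCT 116+/+ cells were treated with TSC at a range of concentrations plus ALA held at 1 mM. PpIX was irradiated at varied light doses, with doses increased in constant ratio. CI was calculated by the Chou–Talalay method as the summed doses in the combination divided by the dose of each therapy alone giving the same cytotoxic effect.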

HCT-116 [3] = assay: Induction of ROS generation in human HCT116 cells expressing wild type p53 at 1.6 nM after 24 hrs by spectrophotometry; assay type: functional, cell-based
NHDF = assay: Dark cytotoxicity against human NHDF cells after 72 hrs by MTT assay; assay type: cell-based
HCT-116 [4] = assay: Dark cytotoxicity against human HCT116 cells expressing wild type p53 after 96 hrs by MTT assay; assay type: cell-based; conditions: HCT-116, 96 h
[5] = Ratio of IC50 for p53-deficient human HCT116 cells to IC50 for human Raji cells; assay type: cell-based; conditions: hct-116
Raji = assay: Dark cytotoxicity against human Raji cells after 72 hrs by MTT assay; assay type: cell-based
HCT-116 [6] = assay: Cytotoxicity against human HCT116 cells expressing wild type p53 assessed as cell death at 50 uM; assay type: cell-based; conditions: hct-116, 50 µM
HCT-116 [7] = assay: Dark cytotoxicity against p53-deficient human HCT116 cells after 96 hrs by MTT assay; assay type: cell-based; conditions: HCT-116, 96 h
HCT-116 [8] = assay: Induction of ROS generation in human HCT116 cells expressing wild type p53 at 4 uM after 24 hrs by spectrophotometry; assay type: functional, cell-based
HCT-116 [9] = assay: Induction of 5-aminolevulinic acid-induced cellular PpIX formation in human HCT116 cells expressing wild type p53 at 50 uM by fluorescence plate reader analysis; assay type: functional, cell-based
HCT-116 [10] = assay: Induction of ROS generation in human HCT116 cells expressing wild type p53 at 8 nM after 24 hrs by spectrophotometry; assay type: functional, cell-based
[11] = Ratio of IC50 for human HCT116 cells expressing wild type p53 to IC50 for human NHDF cells; assay type: cell-based, HCT-116; conditions: HCT116 cells expressing wild type p53 and NHDF cells, read-out: Ratio IC50

**Q.** With `S=C(NN=C(c1ccccn1)c1ccccn1)N1CCN(c2ccccc2)CC1` as the molecule, how does the IC50 (HeLa) read?
**A.** 0.57 µM

**Q.** What about the Activity (HCT-116 [1]) of the same molecule?
**A.** Active

**Q.** What about the CI (HCT-116 [2]) of the same molecule?
**A.** 0.47

**Q.** What about the Activity (HCT-116 [3]) of the same molecule?
**A.** Active

**Q.** And the IC50 (NHDF)?
**A.** 0.00173 µM

**Q.** And the IC50 (HCT-116 [4])?
**A.** 0.00081 µM

**Q.** What about the “Ratio IC50” value [5] of the same molecule?
**A.** 2.4

**Q.** What about the IC50 (Raji) of the same molecule?
**A.** 0.00032 µM

**Q.** And the Activity (HCT-116 [6])?
**A.** Toxic

**Q.** And the IC50 (HCT-116 [7])?
**A.** 0.00076 µM

**Q.** Which results are given for `NC(=S)N/N=C/c1ncccc1N` [TRIAPINE]?
**A.** Activity (HCT-116 [1]): Active; CI (HCT-116 [2]): 0.85; IC50 (HCT-116 [4]): 1.23 µM; Activity (HCT-116 [8]): Active

**Q.** For `CCN1CCN(C(=S)N/N=C/c2ccccc2O)CC1`, which IC50 (HeLa) is on record?
**A.** > 20 µM

**Q.** And the Activity (HCT-116 [9])?
**A.** inactive

**Q.** What about the Activity (HCT-116 [1]) of the same molecule?
**A.** Active

**Q.** What about the CI (HCT-116 [2]) of the same molecule?
**A.** 0.95

**Q.** And the IC50 (NHDF)?
**A.** > 20 µM

**Q.** And the IC50 (HCT-116 [4])?
**A.** > 20 µM

**Q.** And the IC50 (Raji)?
**A.** > 10 µM

**Q.** And the IC50 (HCT-116 [7])?
**A.** > 20 µM

**Q.** With `CN(C)C(=S)N/N=C/c1c(O)ccc2cccnc12` as the molecule, how does the Activity (HCT-116 [9]) read?
**A.** inactive

**Q.** And the Activity (HCT-116 [1])?
**A.** Active

**Q.** What about the CI (HCT-116 [2]) of the same molecule?
**A.** 6.08

**Q.** And the IC50 (NHDF)?
**A.** > 20 µM

**Q.** And the IC50 (HCT-116 [4])?
**A.** > 20 µM

**Q.** And the IC50 (HCT-116 [7])?
**A.** > 20 µM

**Q.** Which results are given for `Oc1cccc2ccc(/C=N/NC(=S)N3CCOCC3)nc12`?
**A.** Activity (HCT-116 [10]): Active; IC50 (HeLa): 0.176 µM; Activity (HCT-116 [1]): Active; CI (HCT-116 [2]): 0.08; IC50 (NHDF): > 10 µM; IC50 (HCT-116 [4]): 0.00384 µM; selectivity ratio [11]: 2770; IC50 (Raji): 0.0212 µM; Activity (HCT-116 [6]): Toxic; IC50 (HCT-116 [7]): 0.0168 µM

**Q.** For `CC(=O)N(O)CCCCCNC(=O)CCC(=O)N(O)CCCCCNC(=O)CCC(=O)N(O)CCCCCN` [DEFEROXAMINE], which Activity (HCT-116 [9]) is on record?
**A.** inactive

**Q.** And the Activity (HCT-116 [1])?
**A.** Active

**Q.** And the CI (HCT-116 [2])?
**A.** 1.01

**Q.** What about the IC50 (HCT-116 [4]) of the same molecule?
**A.** > 200 µM

**Q.** What about the IC50 (HCT-116 [7]) of the same molecule?
**A.** > 200 µM
